{"source": "ChEMBL document CHEMBL1122321", "about": "“Synthesis and transport applications of 3-aminobicyclo[3.2.1] octane-3-carboxylic acids” (1983)", "assay_type_in_all_cases": "functional", "key": {"Rattus norvegicus [1]": {"species": "Rattus norvegicus", "assay": "Inhibition of threonine (0.5*10e-4) uptake by rat Hepatoma cells(HTC) at the specified Conc of 10 mM expressed as nM/mg of protein/min", "procedure,_shortened": "(§1)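 HTC hepatoma monolayers were grown in Medium 199 (pH 7.4, 26 mM NaHCO₃, antibiotics, 5–8% FBS) under 5% CO₂/95% air and seeded 3–4 days before testing. A 1-min uptake ran in Krebs-Ringer phosphate (pH 7.4, 37 °C), then the cells were washed with ice-cold Na⁺-free choline medium. Cells were extracted with 5% TCA and counted by scintillation. Protein was measured by modified Lowry with SDS and a BSA standard.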"}, "Mus musculus [2]": {"system": "Mus musculus", "assay": "Inhibition of MeAIB(10e-4) uptake by Ehrlich cell at the specified Conc of 10 mM expressed as mM/kg of cell water/min", "procedure,_shortened": "(§2)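 ¹⁴C-MeAIB uptake by Ehrlich ascites tumor cells propagated in Swiss white mice and washed in Na⁺-free media. Uptake ran for 1 min at 37 °C in 5% cell suspensions in Na⁺-containing Krebs-Ringer bicarbonate under 5% CO₂–O₂ (pH 7.4). Stopped by ice-cold dilution and centrifugation. ¹⁴C in the medium and in a sulfosalicylic acid cell extract was counted by liquid scintillation. Extracellular water was measured by sucrose.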"}, "Mus musculus [3]": {"system": "Mus musculus", "assay": "Inhibition of MeAIB(10e-4) uptake by Ehrlich cell at the specified Conc of 2.5 mM expressed as mM/kg of cell water/min", "procedure,_shortened": "as §2"}, "Mus musculus [4]": {"system": "Mus musculus", "assay": "Inhibition of MeAIB(10e-4) uptake by Ehrlich cell at the specified Conc of 0.25 mM expressed as mM/kg of cell water/min", "procedure,_shortened": "as §2"}, "Mus musculus [5]": {"system": "Mus musculus", "assay": "Inhibition of MeAIB(10e-4) uptake by Ehrlich cell at the specified Conc of 0.5 mM expressed as mM/kg of cell water/min", "procedure,_shortened": "as §2"}, "Rattus norvegicus [6]": {"species": "Rattus norvegicus", "assay": "Inhibition of threonine (0.5*10e-4) uptake by rat Hepatoma cells(HTC) at the specified Conc of 0.5 mM expressed as nM/mg of protein/min", "procedure,_shortened": "as §1"}, "Rattus norvegicus [7]": {"species": "Rattus norvegicus", "assay": "Inhibition of threonine (0.5*10e-4) uptake by rat Hepatoma cells(HTC) at the specified Conc of 2.5 mM expressed as nM/mg of protein/min", "procedure,_shortened": "as §1"}}, "data": [{"compound": "CC(O)C(N)C(=O)O", "note": "(stereo not drawn)", "values": [{"measurement": "Thr uptake", "setting": "Rattus norvegicus [1]", "value": 0.12}]}, {"compound": "N[C@]1(C(=O)O)C[C@@H]2CC[C@@H](C2)C1", "values": [{"measurement": "MeAIB uptake", "setting": "Mus musculus [2]", "value": 0.61}, {"measurement": "MeAIB uptake", "setting": "Mus musculus [3]", "value": 0.64}, {"measurement": "Thr uptake", "setting": "Rattus norvegicus [1]", "value": 3.45}, {"measurement": "MeAIB uptake", "setting": "Mus musculus [4]", "value": 0.67}, {"measurement": "MeAIB uptake", "setting": "Mus musculus [5]", "value": 0.66}, {"measurement": "Thr uptake", "setting": "Rattus norvegicus [6]", "value": 3.81}, {"measurement": "Thr uptake", "setting": "Rattus norvegicus [7]", "value": 3.52}]}]}
